Measurements: ChEMBL document CHEMBL4673308, “Synthesis and evaluation of new dinitrobenzamide mustards in human prostate cancer” (Bioorg Med Chem Lett, 2021)

Assays:
DU-145 [1] = experiment: Cytotoxicity against human DU145 cells assessed as reduction in cell viability incubated for 2 hrs under normoxic condition followed by washed with fresh media incubated for 3 days by alamar blue assay; type: functional, cell-based
Summary of the method: (§1)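 Cells exposed to the mustards across a concentration range for 2 h under hypoxia (N2) or normoxia (air), then washed and incubated 3 days under normoxia. Viability was read with alamarBlue, and IC50 is reported as mean ± SEM.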

PC-3 [2] = experiment: Cytotoxicity against human PC-3 cells assessed as reduction in cell viability incubated for 2 hrs under normoxic condition followed by washed with fresh media incubated for 3 days by alamar blue assay; type: functional, cell-based; summary of the method: as §1
PC-3 [3] = experiment: Cytotoxicity against human PC-3 cells assessed as reduction in cell viability incubated for 2 hrs under hypoxic condition followed by washed with fresh media incubated for 3 days by alamar blue assay; type: functional, cell-based; summary of the method: as §1
DU-145 [4] = experiment: Cytotoxicity against human DU145 cells assessed as reduction in cell viability incubated for 2 hrs under hypoxic condition followed washed with fresh media incubated for 3 days by alamar blue assay; type: functional, cell-based; summary of the method: as §1
[5] = Lipophilicity, logD of compound at pH 7.4 by microscale shake flask method; type: physicochemical; settings: buffer
Summary of the method: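 Distribution coefficient measured at pH 7.4 and reported as mean ± SEM from two or more independent experiments, each in triplicate.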

[6] = Selectivity index, ratio of IC50 for human PC-3 cells under normoxic condition to IC50 human PC-3 cells under hypoxia condition incubated for 2 hrs followed by washed with fresh media incubated for 3 days by alamar blue assay; type: functional
Summary of the method: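 PC-3 hypoxia selectivity is the IC50 in air divided by the IC50 under N2. Both come from the 2 h exposure, wash, 3-day normoxic incubation and alamarBlue viability readout.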

PC-3 [7] = experiment: Cytotoxicity against human PC-3 cells assessed as reduction in cell viability preincubated for 4 hrs in hypoxia and further incubated for 5 days in fresh medium by SRB assay; type: functional, cell-based

| SMILES | IC50 (DU-145 [1]) [µM] | IC50 (PC-3 [2]) [µM] | IC50 (PC-3 [3]) [µM] | IC50 (DU-145 [4]) [µM] | logD [5] | Ratio IC50 [6] | IC50 (PC-3 [7]) [µM] |
| --- | --- | --- | --- | --- | --- | --- | --- |
| CS(=O)(=O)OCCN(CCBr)c1c(C(=O)NCCO)cc([N+](=O)[O-])cc1[N+](=O)[O-] | 210 | 320 | 48 | 78 | 0.8 | 6.7 | 7.3 |
| CS(=O)(=O)OCCN(CCBr)c1c(C(=O)NCCC(=O)O)cc([N+](=O)[O-])cc1[N+](=O)[O-] | 326 | 417 | 41 | 56 | -0.71 | 10 | – |
| Cc1ccc(S(=O)(=O)OCCN(CCBr)c2c(C(=O)NCCC(=O)O)cc([N+](=O)[O-])cc2[N+](=O)[O-])cc1 | 363 | 460 | 42 | 54 | 1.03 | 11 | – |
| O=C(NCCO)c1cc([N+](=O)[O-])cc([N+](=O)[O-])c1N(CCBr)CCBr | 177 | 193 | 26 | 80 | 1.7 | 7.4 | – |
| Cc1ccc(S(=O)(=O)OCCN(CCBr)c2c(C(=O)NCCO)cc([N+](=O)[O-])cc2[N+](=O)[O-])cc1 | 108 | 146 | 37 | 28 | 0.95 | 3.9 | – |
| O=C(NCCO)c1cc([N+](=O)[O-])cc([N+](=O)[O-])c1N(CCBr)CCOS(=O)(=O)C(F)(F)F | 470 | 245 | 42 | 51 | 0.33 | 5.8 | – |
| O=C(O)CCNC(=O)c1cc([N+](=O)[O-])cc([N+](=O)[O-])c1N(CCBr)CCOS(=O)(=O)C(F)(F)F | 480 | 350 | 90 | 68 | 0.15 | 3.9 | – |
| O=C(O)CCNC(=O)c1cc([N+](=O)[O-])cc([N+](=O)[O-])c1N(CCBr)CCBr | 413 | 490 | 75 | 47 | 0.42 | 6.5 | – |
